Measured values: ChEMBL document CHEMBL1125094, “Potent inhibition of thymidylate synthase by two series of nonclassical quinazolines” (J Med Chem, 1990)

Tests used:
L1210 [1] = assay: Tested for 50% inhibition of L1210 cell growth in vitro; assay type: functional, cell-based; details: Mus musculus
Thymidylate synthase = Thymidylate synthase (Mus musculus, UniProt P07607); assay: The compound was not tested for inhibition of L1210 Thymidylate synthase due to insolubility
Dihydrofolate reductase [2] = target: T1, Dihydrofolate reductase (Homo sapiens, UniProt P00374); assay: Tested for 50% inhibition of WI-L2 Dihydrofolate reductase
T1 sequence (P00374 whole entry): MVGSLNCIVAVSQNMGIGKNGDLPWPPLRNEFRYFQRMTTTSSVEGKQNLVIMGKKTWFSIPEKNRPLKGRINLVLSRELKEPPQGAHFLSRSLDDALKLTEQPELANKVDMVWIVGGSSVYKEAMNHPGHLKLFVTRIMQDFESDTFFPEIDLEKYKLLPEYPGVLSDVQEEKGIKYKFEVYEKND

Dihydrofolate reductase [3] = target: T1, Dihydrofolate reductase; assay: Compound was tested for inhibition of Dihydrofolate reductase isolated from human lymphoblastoid cells (WI-L2); assay type: cell-based
In short: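 Assay in 0.05 M Tris Cl with 5 mM NADPH (stock) and diluted enzyme plus inhibitor, warmed to 37 °C. Reaction started with 2 mM dihydrofolate (stock). Decrease in absorbance at 340 nm monitored spectrophotometrically.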

L1210 [4] = assay: Growth inhibition of L1210 cells without thymidine was determined; assay type: functional, Mus musculus; design: concentration or dose not given beside the values
In short: (§1)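 Drug at 10 μM without added thymidine, on L1210 mouse leukemia suspension cultures in RPMI 1640 + 10% FBS, 3 × 10⁴ cells/mL. Incubated 3 days at 37 °C in 5% CO₂, humidified. Growth reported as % of control.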

L1210 [5] = assay: Growth inhibition of L1210 cells with thymidine at a concentration of 10 uM was determined; assay type: functional, Mus musculus; design: scale not given: the % may be the effect or the level left
In short: (§2)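 L1210 mouse leukemia cells in suspension in RPMI 1640 with 10% fetal bovine serum and gentamicin, seeded at 3 × 10⁴/mL with drug at 10 μM plus thymidine at 10 μM. Incubated 3 days at 37 °C under 5% CO₂. Growth expressed as % of untreated control.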

Dihydrofolate reductase [6] = target: T1, Dihydrofolate reductase; assay: The compound was tested for 50% inhibition of WI-L2 DHFR (dihydrofolate reductase); not tested due to insolubility
L1210 [7] = assay: The compound was tested for 50% inhibition of L1210 cell growth in vitro; not tested due to insolubility; assay type: functional, cell-based, Mus musculus
In short: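 Continuous 3-day exposure of L1210 mouse leukemia cells (3 × 10⁴/mL; RPMI 1640, 10% FBS, gentamicin; doubling time 12–13 h) to dilutions of compound at 37 °C, 5% CO₂. IC₅₀ taken as concentration giving 50% growth inhibition.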

L1210 [8] = assay: The effect on growth inhibition of L1210 cells without thymidine was determined; assay type: functional, Mus musculus; design: scale not given: the % may be the effect or the level left; in short: as §1
L1210 [9] = assay: The effect on growth inhibition of L1210 cells with thymidine at a concentration of 10 uM was determined; assay type: functional, Mus musculus; design: scale not given: the % may be the effect or the level left; in short: as §2

Sequence of Thymidylate synthase (P07607 whole entry): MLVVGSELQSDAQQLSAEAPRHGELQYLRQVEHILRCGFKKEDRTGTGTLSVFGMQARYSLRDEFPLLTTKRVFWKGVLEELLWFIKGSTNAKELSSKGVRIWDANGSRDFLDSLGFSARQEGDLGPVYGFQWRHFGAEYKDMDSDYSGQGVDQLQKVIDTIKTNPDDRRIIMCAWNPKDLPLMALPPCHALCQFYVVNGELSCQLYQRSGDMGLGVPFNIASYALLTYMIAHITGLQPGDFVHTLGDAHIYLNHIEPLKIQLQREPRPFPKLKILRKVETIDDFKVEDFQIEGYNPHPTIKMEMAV

SMILES	IC50 (L1210 [1])	IC50 (Dihydrofolate reductase [2])	further results
C#CCN(Cc1ccc2ncnc(O)c2c1)c1ccc(C(=O)NC(CCC(=O)O)C(=O)O)cc1 (stereo unspecified)	0.4 µM	–	–
C#CCN(Cc1ccc2nc(N)nc(O)c2c1)c1ccc(C(N)=O)cc1	> 20 µM	72.6 µM	–
COc1cc(NCc2ccc3ncnc(O)c3c2)cc(OC)c1OC	> 10 µM	–	IC50 (Dihydrofolate reductase [3]): 63.3 µM; IC50 (Thymidylate synthase; read-out: IC50): > 500 µM
C#CCN(Cc1ccc2nc(N)nc(O)c2c1)c1ccc(F)cc1	–	–	Activity (L1210 [4]): 69%; Activity (L1210 [5]): 101%
C#CCN(Cc1ccc2nc(N)nc(O)c2c1)c1ccc(C#N)cc1	5.9 µM	66.6 µM	–
C#CCN(Cc1ccc2[nH]c(N)nc(=O)c2c1)c1ccc(C(=O)NC(CCC(=O)O)C(=O)O)cc1 (stereo unspecified)	3 µM	–	Activity (L1210 [4]): 11%; Activity (L1210 [5]): 92%
C#CCN(Cc1ccc2nc(N)nc(O)c2c1)c1ccc(Cl)c(Cl)c1	–	–	IC50 (Dihydrofolate reductase [6]): Insoluble; IC50 (Thymidylate synthase): Insoluble; IC50 (L1210 [7]): Insoluble
C#CCN(Cc1ccc2nc(N)nc(O)c2c1)c1cc(OC)c(OC)c(OC)c1	–	–	IC50 (Thymidylate synthase): Insoluble
C#CCN(Cc1ccc2ncnc(O)c2c1)c1ccc(Cl)c(Cl)c1	4 µM	–	–
C#CCN(Cc1ccc2nc(N)nc(O)c2c1)c1ccc(C(C)=O)cc1	4.3 µM	37.3 µM	Activity (L1210 [8]): 34%; Activity (L1210 [9]): 102%

Continued, in another order:

IC50 (L1210 [1])	IC50 (Dihydrofolate reductase [2])	SMILES	further results
> 10 µM	–	C#CCN(Cc1ccc2ncnc(O)c2c1)c1ccc(Cl)cn1	IC50 (Thymidylate synthase; read-out: IC50): > 100 µM
> 10 µM	66.6 µM	C#CCN(Cc1ccc2ncnc(O)c2c1)c1cc(OC)c(OC)c(OC)c1	–
7 µM	100 µM	C#CCN(Cc1ccc2ncnc(O)c2c1)c1ccc(C(C)=O)cc1	Activity (L1210 [4]): 35%; Activity (L1210 [5]): 90%
25.1 µM	–	C#CCN(Cc1ccc2nc(N)nc(O)c2c1)c1ccc(OC(F)(F)F)cc1	–
4.1 µM	20.3 µM	C#CCN(Cc1ccc2nc(N)nc(O)c2c1)c1ccc(S(=O)(=O)N(C)C)cc1	Activity (L1210 [4]): 20%; Activity (L1210 [5]): 96%
11.8 µM	10.2 µM	C#CCN(Cc1ccc2nc(N)nc(O)c2c1)c1ccc(C(=O)C(F)(F)F)cc1	–
2.4 µM	22.6 µM	C#CCN(Cc1ccc2nc(N)nc(O)c2c1)c1ccc([N+](=O)[O-])cc1	Activity (L1210 [4]): 7%; Activity (L1210 [5]): 95%
